Reference: ChEMBL document CHEMBL1667819, “Aminopyridinecarboxamide-based inhaled IKK-2 inhibitors for asthma and COPD: Structure-activity relationship” (Bioorg Med Chem, 2011)

What was measured:
PBMC = assay: Inhibition of LPS-stimulated TNFalpha release in human PBMC; assay type: functional, cell-based
In short: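 PBMC were Ficoll-isolated from heparinized blood of healthy donors and plated at 2.5 × 10⁵ cells/well in RPMI 1640 with 5% FBS and penicillin–streptomycin. Cells were preincubated with compound for 1 h, then stimulated with LPS (20 ng/ml) for 16 h. Supernatant TNFα was measured by ELISA, and IC50 is the mean of ≥3 experiments.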

[1] = biological target: T1, Inhibitor of nuclear factor kappa-B kinase subunit beta (Homo sapiens) (UniProt O14920); assay: Binding affinity to human IKK2 in PBMC assessed as half life by cell-based assay
T1 sequence (whole entry): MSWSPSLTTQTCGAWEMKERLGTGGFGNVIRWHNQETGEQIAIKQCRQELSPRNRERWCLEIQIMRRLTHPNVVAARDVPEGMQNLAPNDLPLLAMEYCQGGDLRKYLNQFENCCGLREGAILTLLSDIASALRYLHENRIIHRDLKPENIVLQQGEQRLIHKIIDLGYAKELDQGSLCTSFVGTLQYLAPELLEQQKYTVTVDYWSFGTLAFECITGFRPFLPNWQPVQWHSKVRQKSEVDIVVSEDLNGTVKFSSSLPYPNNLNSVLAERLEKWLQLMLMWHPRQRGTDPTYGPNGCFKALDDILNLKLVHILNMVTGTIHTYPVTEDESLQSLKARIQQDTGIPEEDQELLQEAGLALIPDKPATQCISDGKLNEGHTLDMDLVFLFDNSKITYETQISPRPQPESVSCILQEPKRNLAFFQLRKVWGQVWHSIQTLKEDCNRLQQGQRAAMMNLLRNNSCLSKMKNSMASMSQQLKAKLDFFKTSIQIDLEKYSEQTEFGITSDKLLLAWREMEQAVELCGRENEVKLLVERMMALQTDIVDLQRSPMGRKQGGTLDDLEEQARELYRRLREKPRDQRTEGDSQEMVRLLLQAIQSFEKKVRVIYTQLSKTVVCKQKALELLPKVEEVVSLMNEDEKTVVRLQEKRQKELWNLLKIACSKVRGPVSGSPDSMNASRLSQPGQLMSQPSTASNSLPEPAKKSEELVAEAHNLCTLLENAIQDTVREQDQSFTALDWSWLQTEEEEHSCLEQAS
In short: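 Cryopreserved PBMC were thawed and plated, then exposed to compound for 1 h. Compound was removed by four spin-and-aspirate washes, and an unwashed plate served as control. Loss of inhibition after washout gave the cellular half-life.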

[2] = Half life in human liver microsomes
[3] = biological target: T1, Inhibitor of nuclear factor kappa-B kinase subunit beta (Homo sapiens); assay: Binding affinity to human recombinant IKK2 assessed as half life
[4] = biological target: T2, Inhibitor of nuclear factor kappa-B kinase subunit beta (Homo sapiens, UniProt O14920); assay: Inhibition of human recombinant IKK2
T2 sequence (O14920 whole entry): T1 sequence (whole entry)

[5] = biological target: Voltage-gated inwardly rectifying potassium channel KCNH2 (Homo sapiens, UniProt Q12809); assay: Displacement of dofetilide from human ERG transfected in HEK293 cells by fluorescence polarization assay
In short: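 Competition binding used membranes from HEK-293 cells transfected with hERG. Test compound competed with Cy3B-tagged N-desmethyl dofetilide for channel binding, with fluorescence polarization read-out. Values are given as % of effect.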

Voltage-gated inwardly rectifying potassium channel KCNH2, sequence (Q12809 whole entry): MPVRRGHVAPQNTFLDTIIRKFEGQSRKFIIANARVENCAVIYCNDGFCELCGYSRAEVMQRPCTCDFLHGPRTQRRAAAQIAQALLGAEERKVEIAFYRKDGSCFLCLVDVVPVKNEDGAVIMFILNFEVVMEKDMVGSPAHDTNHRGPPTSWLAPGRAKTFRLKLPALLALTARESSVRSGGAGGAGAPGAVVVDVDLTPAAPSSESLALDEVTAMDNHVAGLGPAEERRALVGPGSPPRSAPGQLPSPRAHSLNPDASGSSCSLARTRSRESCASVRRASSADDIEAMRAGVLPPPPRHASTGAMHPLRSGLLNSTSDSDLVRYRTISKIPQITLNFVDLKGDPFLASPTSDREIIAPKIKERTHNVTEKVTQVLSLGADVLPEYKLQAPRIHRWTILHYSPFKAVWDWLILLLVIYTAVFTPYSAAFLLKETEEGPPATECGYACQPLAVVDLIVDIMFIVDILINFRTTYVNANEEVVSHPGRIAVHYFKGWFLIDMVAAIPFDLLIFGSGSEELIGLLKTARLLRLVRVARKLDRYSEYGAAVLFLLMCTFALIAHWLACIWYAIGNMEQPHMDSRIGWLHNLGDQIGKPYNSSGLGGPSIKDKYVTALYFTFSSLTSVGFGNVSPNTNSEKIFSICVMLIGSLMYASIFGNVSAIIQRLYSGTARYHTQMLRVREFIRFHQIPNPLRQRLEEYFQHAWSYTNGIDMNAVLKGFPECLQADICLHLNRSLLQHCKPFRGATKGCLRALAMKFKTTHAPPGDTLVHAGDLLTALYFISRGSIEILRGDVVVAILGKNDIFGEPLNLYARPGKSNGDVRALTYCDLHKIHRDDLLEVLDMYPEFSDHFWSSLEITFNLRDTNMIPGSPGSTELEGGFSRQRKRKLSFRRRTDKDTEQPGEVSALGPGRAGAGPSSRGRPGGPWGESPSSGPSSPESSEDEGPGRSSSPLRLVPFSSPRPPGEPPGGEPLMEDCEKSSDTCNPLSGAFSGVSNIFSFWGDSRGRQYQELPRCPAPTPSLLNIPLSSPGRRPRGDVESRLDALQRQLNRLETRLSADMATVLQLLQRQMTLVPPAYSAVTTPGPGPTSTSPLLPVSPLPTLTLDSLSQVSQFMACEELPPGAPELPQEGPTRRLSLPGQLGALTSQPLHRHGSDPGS

CCOC(=O)Cn1cc(CN2CCN(c3cc(C(=O)Nc4ccc5c(c4)-c4c(c(C(N)=O)nn4-c4ccc(F)cc4)CC5)c(Cl)cn3)CC2)cn1
IC50 (PBMC): 6 nM
T1/2 [1]: > 4 h
half-life ([2]; liver microsomes): 0.05 h
T1/2 [3]: 5 h
IC50 [4]: 1 nM
inhibition (INH) [5]: 95%

N#CCCn1cc(CN2CCN(c3cc(C(=O)Nc4ccc5c(c4)-c4c(c(C(N)=O)nn4-c4ccc(F)cc4)CC5)c(Cl)cn3)CC2)cn1
IC50 (PBMC): 9 nM
T1/2 [1]: > 4 h
half-life ([2]; liver microsomes): 0.1 h
T1/2 [3]: 5 h
IC50 [4]: 7.6 nM
inhibition (INH) [5]: 98%

CCOC(=O)Cn1cc(CN2CCN(c3cc(C(=O)Nc4ccc5c(c4)-c4c(c(C(N)=O)nn4-c4cccc(F)c4)CC5)c(Cl)cn3)CC2)cn1
IC50 (PBMC): 9 nM
T1/2 [1]: > 4 h
half-life ([2]; liver microsomes): 0.05 h
T1/2 [3]: 5 h
IC50 [4]: 5 nM
inhibition (INH) [5]: 78%

NC(=O)c1nn(-c2ccc(F)cc2)c2c1CCc1ccc(NC(=O)c3cc(N4CCN(Cc5cnn(CCCO)c5)CC4)ncc3Cl)cc1-2
IC50 (PBMC): 15 nM
T1/2 [1]: > 4 h
half-life ([2]; microsomes): 0.15 h
T1/2 [3]: 5 h
IC50 [4]: 2.2 nM
inhibition (INH) [5]: 49%

COCCOCCCn1cc(CN2CCN(c3cc(C(=O)Nc4ccc5c(c4)-c4c(c(C(N)=O)nn4-c4ccc(F)cc4)CC5)c(Cl)cn3)CC2)cn1
IC50 (PBMC): 21 nM
T1/2 [1]: < 4 h
half-life ([2]; liver microsomes): 0.05 h
T1/2 [3]: 4 h
IC50 [4]: 6.6 nM
inhibition (INH) [5]: 69%

NC(=O)c1nn(-c2ccc(F)cc2)c2c1CCc1ccc(NC(=O)c3cc(N4CCN(Cc5cnn(CC(=O)NCCO)c5)CC4)ncc3Cl)cc1-2
IC50 (PBMC): 9 nM
T1/2 [1]: < 4 h
half-life ([2]; microsomes): 2 h
T1/2 [3]: 5 h
IC50 [4]: 1 nM
inhibition (INH) [5]: 12%
